Results collected from several papers.
Each line is one published result; the experiments were not run side by side.
ABCB1: ATP-dependent translocase ABCB1 (ABCB1, Homo sapiens, UniProt P08183)

COc1ccc(S(=O)(=O)ON=C2C=C(C)C(=O)C(C)=C2)cc1 — CC50 (MIA PaCa-2; cell growth or viability): 21.7 µM
C[C@]12CCCN1CC1=NNC(=O)c3cc(F)cc4[nH]c2c1c34 — Papp B→A (ABCB1; MDCK-MDR1; 1 µM): 36.4 ×10⁻⁶ cm/s
O=C(O)CSc1nnc(Br)n1-c1ccc(C2CC2)c2ccccc12 — inhibition (Multidrug and toxin extrusion protein 2 (SLC47A2, Homo sapiens, UniProt Q86VL8); transporter uptake, inhibitor; HEK293; 1 µM, 2 min): -21%
CC1=NN(c2ccc(C)c(C)c2)C(=O)/C1=N\Nc1cccc(-c2cccc(C(=O)O)c2)c1O — IC50 (LN-229; cell growth or viability; 72 h): 20 to 30 µM
COCCc1ccc(OCC(O)CNC(C)C)cc1 (stereo not shown) — Papp B→A (ABCB1; MDCK-MDR1; 5 µM): 31.5 ×10⁻⁶ cm/s
O=C(CCCCCCC(=O)Nc1ccc(CC[18F])cc1)NO — tracer uptake (LNCaP; male nude, tumour; intravenous, 30 min, tumour-bearing): 2.8 %ID/g
CC[C@H](C)[C@H](NC(=O)[C@H](Cc1ccccc1)NC(=O)[C@H](Cc1ccc(O)cc1)NC(=O)[C@@H]1CCCN1C(=O)[C@@H](N)Cc1ccc(O)cc1)C(=O)N1CCC[C@H]1C(=O)N[C@@H](CC(C)C)C(=O)N[C@H](CCCCN)C(=O)NCC(=O)NCC(=O)N[C@@H](CCC(=O)O)C(=O)N[C@H](C(=O)N[C@@H](CC(N)=O)C(=O)N[C@@H](CC(C)C)[C@@H](O)CC(=O)N[C@H](C(=O)N[C@@H](C)C(=O)N[C@@H](CCC(=O)O)C(=O)N1CCC[C@@H]1C(=O)N[C@@H](CCCCNC(=O)CCC(=O)O[C@H]1CC[C@@]2(C)C(=CC[C@H]3[C@@H]4CC[C@H]([C@H](C)CCCC(C)C)[C@@]4(C)CC[C@@H]32)C1)C(N)=O)C(C)C)C(C)C — thermodynamic solubility (aqueous buffer; pH 6.5): < 1 µg/mL
CC1(C)CCC2(CC1)N[C@@H](C(=O)N[C@@H]1CC[C@@H](C(N)=O)OC1)[C@H](c1ccnc(Cl)c1F)[C@]21C(=O)Nc2cc(Cl)ccc21 — efflux ratio (ABCB1; Caco-2; 100 µM, 2 h): 1.31
Cc1cc(-c2ccc(C(F)(F)F)cn2)[nH]c1C(=O)N[C@H](CN)c1nc(CO)cs1 — CC50 (Cf2Th-CCR5; cell growth or viability, MTS; 48 h): > 47 µM
O=C1CC(N(CCc2ccccc2)C(=S)Nc2ccccc2)C(=O)N1c1ccc(Br)cc1 (stereo not shown) — CC50 (Jurkat; cell growth or viability, ATP luminescence; 18 h): < 20 µM
